ZTA DNA inh – blocks Epstein-Barr virus ZTA, an EBNA-1 counter-screen; P03206; ZTA-DNA binding, fluorescence polarization; inhibition, % at 11 µM; 0.15% of 320,000 active; in the data active = inhibition above about 33%
Target sequence (P03206 whole entry, looked up): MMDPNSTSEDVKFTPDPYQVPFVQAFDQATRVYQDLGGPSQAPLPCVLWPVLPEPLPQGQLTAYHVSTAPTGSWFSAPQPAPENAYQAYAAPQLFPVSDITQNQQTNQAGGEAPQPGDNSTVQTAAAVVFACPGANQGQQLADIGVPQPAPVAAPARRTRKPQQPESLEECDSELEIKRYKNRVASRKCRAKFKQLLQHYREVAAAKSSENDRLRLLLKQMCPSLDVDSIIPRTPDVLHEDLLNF
NS3 helicase inh – HCV NS3 helicase inhibition. NS3 helicase DNA unwinding, Cy5 molecular beacon fluorescence. inhibition, % at 10.9 µM. 0.56% of 290,000 active. AID 1800;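 active = inhibition above the mean of all tested compounds plus 3 SD, set per campaign, cut at about 35% in these data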;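 note: 0% = DMSO wells and 100% = thioflavine S control wells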
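System: NS3 helicase fragment of HCV / Schedule: 1 h at 25 °C / Control set: DMSO alone as 0% and 110 µM thioflavine S as 100% / Reagent: Cy5/quencher beacon DNA duplex and ATP to start / Technique: Cy5 fluorescence / Replication: singlicate / Evaluation: % inhibition of end-to-start signal ratio versus controls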
core dimer inh – HCV core protein dimerization inhibition; inhibition, % at 5 µM; 0.33% of 300,000 active; TR-FRET GST/Flag-core106 dimerization, 1536-well;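 active = inhibition above the mean of all tested compounds plus 3 SD, set per screening campaign, cut at about 45% in these data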
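Material: GST/Flag-tagged HCV core106 proteins. Incubation: 4 h, 22.5 °C incubation. Read-out basis: inhibition (%) from 671 over 617 nm ratio. Measured by: TR-FRET, excitation 340 nm, emission 617 and 671 nm.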
PfM18AAP inh – blocks P. falciparum M18 aspartyl aminopeptidase; recombinant PfM18AAP, H-Glu-NHMec fluorogenic cleavage; inhibition, % at 7.35 µM; 1.2% of 290,000 active; AID 1822;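 active = inhibition above the campaign mean inhibition over all tested compounds plus 3 SD, cut at about 28% in these data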;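 note: 0% = plate median of test compound wells and 100% = 2 mM ZnCl2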
EBNA-1 inh – blocks EBNA-1 binding to DNA. EBNA-1 DNA binding, fluorescence polarization. 0.34% of 300,000 active. AID 1950. inhibition, % at 14.8 µM; in the data active = inhibition above about 28%
ALR inh – human ALR oxidase inhibition via reduced H2O2; AID 485317; purified ALR, DTT oxidation, H2O2 HRP-luminol luminescence; 3.8% of 290,000 active; P55789; inhibition, % (test concentration not listed);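 active = mean replicate inhibition above about 79%, with every replicate also reaching it, limit read from the data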
Target sequence (P55789 whole entry, looked up): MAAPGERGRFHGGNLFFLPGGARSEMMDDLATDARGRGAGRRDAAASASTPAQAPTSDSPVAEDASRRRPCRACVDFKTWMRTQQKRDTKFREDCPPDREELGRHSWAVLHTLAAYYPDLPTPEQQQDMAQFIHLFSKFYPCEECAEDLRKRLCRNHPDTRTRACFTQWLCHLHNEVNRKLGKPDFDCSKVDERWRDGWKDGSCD
An asterisk follows results filed as active. Hits are enriched below; roughly 5.2% of the tested compounds scored in any of these assays.

Cc1ccc(-c2csc(N=C(N)N)n2)cc1 was read as ZTA DNA inh 4, NS3 helicase inh -13, core dimer inh 2, PfM18AAP inh 4, EBNA-1 inh -3 and ALR inh 99*.
For Cc1ccc(Cl)cc1N1CCN(C(=O)CSc2ccsc2[N+](=O)[O-])CC1 the results were ZTA DNA inh 2, NS3 helicase inh 11, core dimer inh 57*, PfM18AAP inh 3 and EBNA-1 inh 7.
For Cc1ccc(OC(=S)Nc2ccc(O)cc2)cc1 the results were ZTA DNA inh -11, NS3 helicase inh 6, core dimer inh -5, PfM18AAP inh 27, EBNA-1 inh -3 and ALR inh 99*.
`O=C(NNC(=S)NCc1ccc(Cl)cc1)c1cccnc1` gave ZTA DNA inh -13, NS3 helicase inh 10, core dimer inh -13, PfM18AAP inh -1, EBNA-1 inh 1 and ALR inh -2.
Screening CCOc1cc(/C=N/Nc2nn3cnnc3c3ccccc23)ccc1O returned ZTA DNA inh -1, NS3 helicase inh 4, core dimer inh -4, PfM18AAP inh -12, EBNA-1 inh 5 and ALR inh 82*.
Screening CCOC(=O)C1CCCN(Cc2c(F)cccc2Cl)C1 (stereo not drawn) returned ZTA DNA inh 1, NS3 helicase inh -4, core dimer inh 0, PfM18AAP inh 0, EBNA-1 inh 9 and ALR inh 99*.
Screening S=c1[nH]c(-c2ccc(Cl)cc2)cs1 returned ZTA DNA inh 6, NS3 helicase inh 12, core dimer inh 2, PfM18AAP inh 19, EBNA-1 inh -4 and ALR inh 97*.
CCN(CC)C(=O)c1csc(Nc2ccc(C)cc2)n1 was read as ZTA DNA inh -12, NS3 helicase inh -3, core dimer inh -1, PfM18AAP inh 2, EBNA-1 inh 1 and ALR inh 87*.
For COc1ccc(NC(=O)CSCC(=O)N2CCCc3ccccc32)cc1 the results were ZTA DNA inh 1, core dimer inh -5, EBNA-1 inh -9 and ALR inh 90*.
CC(=O)Nc1ccc(S(=O)(=O)NNC(=O)C(=O)NNc2ccccn2)cc1 was read as ZTA DNA inh -12, NS3 helicase inh -6, core dimer inh -1, PfM18AAP inh 8 and EBNA-1 inh -4.
`Cc1[nH]c(C)c(S(=O)(=O)N(C)Cc2ccccc2)c1C(=O)N1CCCC1` gave ZTA DNA inh 2, NS3 helicase inh 2, core dimer inh -9, PfM18AAP inh -11, EBNA-1 inh 0 and ALR inh -7.
For O=C(c1ccc(Cl)c(S(=O)(=O)N2CCOCC2)c1)N1CCN(c2ccccc2)CC1 the results were ZTA DNA inh 2, NS3 helicase inh -3, core dimer inh 0, PfM18AAP inh 0, EBNA-1 inh 1 and ALR inh 16.
Cc1cc(C(=O)OCC(=O)Nc2ccccc2C(F)(F)F)on1 was read as ALR inh -4.
For O=C(NCCN1CCOCC1)Nc1ccccc1 the results were ZTA DNA inh 6, NS3 helicase inh 6, core dimer inh -6, PfM18AAP inh 3, EBNA-1 inh -3 and ALR inh 0.
For O=C(Cc1ccc(Cl)cc1Cl)NCc1cccnc1 the results were ZTA DNA inh 1, NS3 helicase inh -8, core dimer inh 2, PfM18AAP inh -14 and EBNA-1 inh -1.
CCN(CCCNC(=O)Cn1cc2c(n1)CCCC2)c1cccc(C)c1 was read as ZTA DNA inh 7, NS3 helicase inh -8, core dimer inh -2, PfM18AAP inh 3, EBNA-1 inh 1 and ALR inh 99*.
For Cc1nnc(SCC(=O)c2c(N)n(C)c(=O)n(C)c2=O)n1Cc1ccccc1 the results were ZTA DNA inh -19, NS3 helicase inh 4, core dimer inh -2, PfM18AAP inh -17, EBNA-1 inh -2 and ALR inh -7.
Cc1ccc(S(=O)(=O)N2CCN(C(C)C(=O)Nc3ccccc3-c3ccccc3)CC2)cc1 (stereo not drawn) was read as ZTA DNA inh -3, NS3 helicase inh 3, core dimer inh 10, PfM18AAP inh -9, EBNA-1 inh 8 and ALR inh -10.
Screening CCCCOC(=O)Nc1ccc(S(=O)(=O)Nc2cc(C)nc(C)n2)cc1 returned ZTA DNA inh -8, NS3 helicase inh 1, core dimer inh -7, PfM18AAP inh -7, EBNA-1 inh 0 and ALR inh -5.
For N#Cc1c(NC(=O)COC(=O)C2CC3C=CC2C3)oc(-c2ccccc2)c1-c1ccccc1 (stereo not drawn) the results were ZTA DNA inh 15, NS3 helicase inh 9, core dimer inh 69*, PfM18AAP inh -1, EBNA-1 inh -8 and ALR inh -1.
OCCN(Cc1ccccc1)c1ncnc2sccc12 was read as ZTA DNA inh -11, NS3 helicase inh -2, core dimer inh -10, PfM18AAP inh 0, EBNA-1 inh 0 and ALR inh 3.
`CCOC(=O)N1CCC(NC(=O)CS(=O)(=O)Cc2nc(-c3cccc(OC)c3)oc2C)CC1` gave ZTA DNA inh -17, NS3 helicase inh 8, core dimer inh 2, PfM18AAP inh -9, EBNA-1 inh 12 and ALR inh 99*.
Screening COCc1cc(=O)n2[nH]c(-c3ccccc3)cc2n1 returned ZTA DNA inh -3, NS3 helicase inh -3, core dimer inh -5, PfM18AAP inh 6, EBNA-1 inh 3 and ALR inh 0.
Cc1sc(NC(=O)CSC2=NCCS2)nc1-c1ccccc1 was read as ZTA DNA inh -4, NS3 helicase inh -5, core dimer inh 4, PfM18AAP inh 0, EBNA-1 inh -3 and ALR inh 99*.
Screening O=S(=O)(c1ccc(N2CCCC2)nc1)N1CCCC1 returned ZTA DNA inh 0, NS3 helicase inh 4, core dimer inh -2, PfM18AAP inh -4, EBNA-1 inh -9 and ALR inh 0.
For COc1ccc(Nc2nc(NN)nc(Nc3ccc(OC)cc3)n2)cc1 the results were ZTA DNA inh -2, NS3 helicase inh -70, core dimer inh 2, PfM18AAP inh 16, EBNA-1 inh 3 and ALR inh 4.
Screening COc1ccc(C(=O)NC2CCCCCC2)cc1OC1CCN(C(C)=O)CC1 returned ZTA DNA inh -8, NS3 helicase inh 0, core dimer inh -2, PfM18AAP inh -4, EBNA-1 inh -1 and ALR inh 93*.
For N#CCCN(C(=O)CSc1ccc2c(c1)OCCO2)c1ccccc1 the results were ZTA DNA inh -3, NS3 helicase inh -9, core dimer inh 1, PfM18AAP inh 6, EBNA-1 inh 13 and ALR inh 89*.
CCOc1ccc(N2C(=O)CNC2=S)cc1 was read as ZTA DNA inh -7, NS3 helicase inh -5, core dimer inh -2, PfM18AAP inh 3, EBNA-1 inh 1 and ALR inh 91*.
Screening COC(=O)c1cccc(NC(=O)C(C)(C)C)c1 returned ZTA DNA inh -1, NS3 helicase inh -4, core dimer inh 0, PfM18AAP inh -9, EBNA-1 inh -8 and ALR inh -4.

Screening results from PubChem BioAssay.
